This is an account of results in ChEMBL document CHEMBL3352010, “Synthesis and Pharmacology of a Novel κ Opioid Receptor (KOR) Agonist with a 1,3,5-Trioxazatriquinane Skeleton” (ACS Med Chem Lett, 2014).

Where only a bound is given, the exact number is not on record here.

For assay [1], the target named is Kappa-type opioid receptor (Cavia porcellus, UniProt P41144). The assay is described as follows: Displacement of [3H]U69593 from kappa opioid receptor in guinea pig cerebellum.
Assay [2] addresses Delta-type opioid receptor (Mus musculus, UniProt P32300). Put plainly: Displacement of [3H]DPDPE from delta opioid receptor in mouse whole brain without cerebellum. (In a radioligand displacement assay an active substance lowers the binding of a labelled ligand.)
Assay [3] deals with Mu-type opioid receptor (Mus musculus, UniProt P42866). The assay is described as follows: Displacement of [3H]DAMGO from mu opioid receptor in mouse whole brain without cerebellum.
Assay [4] concerns the target T1, Delta-type opioid receptor (Homo sapiens, UniProt P41143). Put plainly: Agonist activity at human delta opioid receptor expressed in CHO cells assessed as stimulation of [35S]-GTPgammaS binding. In kind it is functional, cell-based.
Assay [5] relates to Mus musculus. The assay is described as follows: Analgesic activity in sc dosed mouse assessed as inhibition of acetic acid-induced writhing response treated 15 mins before acetic acid challenge measured after 10 mins. In kind it is functional. Put shortly: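 Test agent given s.c. to mice; 15 min later, 0.6% acetic acid i.p. at 10 mL/kg. After a 10 min delay, abdominal constrictions were counted over the next 10 min. 8 mice per group; group means ± SEM; ED50 taken from the dose-response. Statistics by one-way ANOVA with Bonferroni test versus vehicle.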
On the technique in general: In writhing tests, fewer writhes than in controls are read as antinociception.

Assay [6] deals with T2, Kappa-type opioid receptor (Homo sapiens, UniProt P41145). Put plainly: Agonist activity at human kappa opioid receptor expressed in CHO cells assessed as stimulation of [35S]-GTPgammaS binding. It is filed as functional, cell-based. In general terms: Binding of GTPγS marks nucleotide exchange on a G protein.
For assay [7], the target named is T2, Kappa-type opioid receptor. The assay is described as follows: Agonist activity at human kappa opioid receptor expressed in CHO cells assessed as stimulation of [35S]-GTPgammaS binding relative to U69593. In kind it is functional, cell-based.
For assay [8], the target named is T1, Delta-type opioid receptor. The assay is described as follows: Agonist activity at human delta opioid receptor expressed in CHO cells assessed as stimulation of [35S]-GTPgammaS binding relative to DPDPE. It is filed as functional, cell-based.

Sequence of Delta-type opioid receptor (Mus musculus, UniProt P32300) (P32300 whole entry): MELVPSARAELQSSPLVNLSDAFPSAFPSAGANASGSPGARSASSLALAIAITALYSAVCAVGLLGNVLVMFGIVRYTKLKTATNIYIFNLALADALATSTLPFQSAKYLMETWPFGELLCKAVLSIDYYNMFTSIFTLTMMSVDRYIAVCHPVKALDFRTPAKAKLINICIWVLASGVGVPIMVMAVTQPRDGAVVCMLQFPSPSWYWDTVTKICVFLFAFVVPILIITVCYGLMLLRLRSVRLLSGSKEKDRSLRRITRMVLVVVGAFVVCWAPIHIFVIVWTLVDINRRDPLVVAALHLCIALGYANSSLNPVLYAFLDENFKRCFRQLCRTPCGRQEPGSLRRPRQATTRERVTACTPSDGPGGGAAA
Sequence of Kappa-type opioid receptor (Cavia porcellus, UniProt P41144) (P41144 whole entry): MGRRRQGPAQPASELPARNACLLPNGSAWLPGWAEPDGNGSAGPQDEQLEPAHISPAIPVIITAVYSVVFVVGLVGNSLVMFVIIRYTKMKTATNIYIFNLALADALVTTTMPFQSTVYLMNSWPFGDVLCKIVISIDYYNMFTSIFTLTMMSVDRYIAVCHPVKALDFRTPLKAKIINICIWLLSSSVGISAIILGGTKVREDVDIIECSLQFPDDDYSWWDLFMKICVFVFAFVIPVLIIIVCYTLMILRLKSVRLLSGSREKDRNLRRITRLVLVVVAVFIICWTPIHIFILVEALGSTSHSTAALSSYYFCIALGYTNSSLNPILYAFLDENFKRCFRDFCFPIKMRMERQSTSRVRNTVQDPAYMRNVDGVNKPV
T2 sequence (P41145 whole entry): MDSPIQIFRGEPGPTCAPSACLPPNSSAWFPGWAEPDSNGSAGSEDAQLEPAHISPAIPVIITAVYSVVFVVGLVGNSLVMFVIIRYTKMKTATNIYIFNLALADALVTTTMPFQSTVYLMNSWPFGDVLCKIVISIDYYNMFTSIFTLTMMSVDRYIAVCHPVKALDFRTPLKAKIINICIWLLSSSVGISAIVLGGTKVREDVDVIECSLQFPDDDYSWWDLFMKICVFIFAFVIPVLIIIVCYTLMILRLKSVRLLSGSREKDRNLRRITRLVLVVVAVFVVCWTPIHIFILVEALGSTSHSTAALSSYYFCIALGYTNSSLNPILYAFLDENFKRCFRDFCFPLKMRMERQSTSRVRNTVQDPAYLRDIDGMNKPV
Sequence of Mu-type opioid receptor (P42866 whole entry): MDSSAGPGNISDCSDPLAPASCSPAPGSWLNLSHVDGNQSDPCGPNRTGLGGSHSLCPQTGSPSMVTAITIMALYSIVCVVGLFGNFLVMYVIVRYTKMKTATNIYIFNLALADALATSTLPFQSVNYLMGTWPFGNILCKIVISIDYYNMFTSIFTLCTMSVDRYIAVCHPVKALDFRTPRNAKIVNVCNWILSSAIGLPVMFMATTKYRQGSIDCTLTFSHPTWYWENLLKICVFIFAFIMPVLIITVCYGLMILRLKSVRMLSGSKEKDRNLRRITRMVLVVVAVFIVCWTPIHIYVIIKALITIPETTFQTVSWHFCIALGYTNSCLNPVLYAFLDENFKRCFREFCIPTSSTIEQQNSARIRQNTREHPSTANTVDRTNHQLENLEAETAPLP
T1 sequence (P41143 whole entry): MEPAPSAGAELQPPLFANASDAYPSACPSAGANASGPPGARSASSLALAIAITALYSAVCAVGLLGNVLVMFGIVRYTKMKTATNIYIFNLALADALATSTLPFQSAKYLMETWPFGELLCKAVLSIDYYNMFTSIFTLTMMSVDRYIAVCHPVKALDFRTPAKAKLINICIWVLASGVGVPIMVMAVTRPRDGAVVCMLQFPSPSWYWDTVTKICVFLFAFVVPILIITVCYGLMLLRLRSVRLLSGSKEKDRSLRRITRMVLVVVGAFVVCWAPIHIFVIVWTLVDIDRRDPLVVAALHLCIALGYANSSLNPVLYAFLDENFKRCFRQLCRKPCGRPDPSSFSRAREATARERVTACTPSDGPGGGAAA

With `C[C@@]1(c2cccc(O)c2)O[C@H]2CO[C@H]3CO[C@@H]1N32` (relative stereo), the Ki in assay [1], in assay [2] and in assay [3] was greater than 1 µM each time.
As to `COc1cccc([C@]2(C)O[C@H]3CO[C@@H]4N3[C@H]2O[C@]4(C)c2cccc(OC)c2)c1` (relative stereo), the Ki in assay [1], in assay [2] and in assay [3] was greater than 1 µM throughout.
For `COc1cccc([C@]2(C)O[C@H]3CO[C@@H]4N3[C@H]2O[C@]4(C)c2cccc(O)c2)c1` (relative stereo), the Ki in assay [1], in assay [2] and in assay [3] was greater than 1 µM each time.
Consider `C[C@@]1(c2cccc(O)c2)O[C@H]2CO[C@@H]3N2[C@H]1O[C@@]3(C)c1cccc(O)c1` (relative stereo), for which the Ki in assay [1] was 0.793 µM; in assay [2] it was greater than 1 µM; in assay [3] it was 0.735 µM.
Taken in the same sequence, the figures for `C[C@]1(c2cccc(O)c2)O[C@H]2CO[C@H]3CO[C@@H]1N32` (relative stereo) were greater than 1 µM, greater than 1 µM and greater than 1 µM.
The corresponding values for `C[C@@]1(c2cccc(O)c2)O[C@@H]2N3[C@H]1O[C@@](C)(c1cccc(O)c1)[C@@H]3O[C@@]2(C)c1cccc(O)c1` (relative stereo) are greater than 1 µM, greater than 1 µM and greater than 1 µM.
Consider `C[C@@]1(c2cccc(O)c2)O[C@H]2CO[C@@H]3N2[C@H]1O[C@]3(C)c1cccc(O)c1` [listing 1 of 2 here], for which the Ki in assay [1] was 0.00463 µM; in assay [2] it was greater than 1 µM; in assay [3], greater than 1 µM. Further, the results for the EC50 in assay [4] and in assay [6] were 0.0837 µM and 0.0503 µM, respectively. The ED50 in assay [5] was found to be 3.5 mg/kg.
For `CC1(c2cccc(O)c2)OC2COC3N2C1OC3(C)c1cccc(O)c1` (stereo not given), the Ki in assay [1] is greater than 1 µM; in assay [2], 0.651 µM; in assay [3], 0.293 µM.
On to `C[C@@]1(c2cccc(O)c2)O[C@@H]2N3[C@H]1O[C@](C)(c1cccc(O)c1)[C@@H]3O[C@@]2(C)c1cccc(O)c1` (relative stereo), for which the figures for the Ki in assay [1], in assay [2] and in assay [3] were 0.667 µM, greater than 1 µM and 0.652 µM, respectively.
`C[C@@]1(c2cccc(O)c2)O[C@@H]2N3[C@H](CO[C@H]31)O[C@]2(C)c1cccc(O)c1` (relative stereo): the Ki in assay [1], in assay [2] and in assay [3] was greater than 1 µM throughout.
Consider `C[C@@]1(c2cccc(O)c2)O[C@H]2CO[C@@H]3N2[C@H]1O[C@]3(C)c1cccc(O)c1` (relative stereo) [listing 1 of 2 here], for which, in assay [7], the Emax came to 98.2%.
As for `C[C@@]1(c2cccc(O)c2)O[C@H]2CO[C@@H]3N2[C@H]1O[C@]3(C)c1cccc(O)c1` [listing 2 of 2 here], the Emax in assay [7] was 96.8%; in assay [8], 23.4%. Also, the Activity result in assay [5] was “Dose-dependent effect”.
With `C[C@@]1(c2cccc(O)c2)O[C@@H]2N3[C@H]1O[C@](C)(c1cccc(O)c1)[C@@H]3O[C@]2(C)c1cccc(O)c1` (relative stereo), the results for the Ki in assay [1], in assay [2] and in assay [3] were greater than 1 µM, greater than 1 µM and 0.928 µM, respectively.
For the compound `COc1cccc([C@@]2(C)O[C@@H]3N4[C@H](CO[C@H]42)O[C@@]3(C)c2cccc(O)c2)c1` (relative stereo), the results for the Ki in assay [1], in assay [2] and in assay [3] were 0.0528 µM, greater than 1 µM and greater than 1 µM, respectively.
For the compound `C[C@@]1(c2cccc(O)c2)O[C@H]2CO[C@@H]3N2[C@H]1O[C@]3(C)c1cccc(O)c1` (relative stereo) [listing 2 of 2 here], the results for the Ki in assay [1], in assay [2] and in assay [3] were 0.00609 µM, greater than 1 µM and greater than 1 µM, respectively. Moreover, in assay [6], the EC50 was 0.0975 µM.
Consider `C[C@]1(c2cccc(O)c2)O[C@H]2CO[C@@H]3N2[C@H]1O[C@]3(C)c1cccc(O)c1` (relative stereo), for which the Ki in assay [1], in assay [2] and in assay [3] was greater than 1 µM each time.

As a reminder, the Ki is a measure of affinity in units of concentration, obtained from inhibition or displacement. A lower Ki goes with higher affinity. The EC50 is the concentration that produces a half-maximal response. For orientation: ED50 means the dose at which the effect has come halfway, by size or by number of responders. In general, Emax refers to the size of the effect at its maximum, as opposed to the concentration needed.
